# Assay results published in ChEMBL document CHEMBL4706531, “Discovery of Novel c-Mesenchymal-Epithelia transition factor and histone deacetylase dual inhibitors” (Eur J Med Chem, 2020).
# Activity calls are given as the source filed them. The rule behind the calls is not given here.
# Experiments:
# HCT-116 [1] = test: cells; format: functional, cell-based; conditions: Homo sapiens, HCT-116, 72 h
# MCF7 = test: cells; format: functional, cell-based; conditions: Homo sapiens, MCF7, 72 h
# A549 = test: cells; format: functional, cell-based; conditions: Homo sapiens, A549, 72 h
# Histone deacetylase 1 [2] = target: T1, Histone deacetylase 1 (Homo sapiens, UniProt Q13547); conditions: Sf9, dose 100.0 nM, time 75.0 min
# [3] = target: T2, Hepatocyte growth factor receptor (Homo sapiens, UniProt P08581); conditions: dose 100.0 nM, time 10.0 min
# Histone deacetylase 1 [4] = target: T1, Histone deacetylase 1; test: Inhibition of human C-terminal Flag tagged HDAC1 (1 to 482 residues) expressed in SF9 cells using Ac-peptide substrate preincubated for 15 mins followed by substrate addition and measured after 60 mins by microplate reader method
# [5] = target: T2, Hepatocyte growth factor receptor; test: Inhibition of c-MET(unknown origin) using FAM labelled peptide substrate preincubated for 10 mins followed by substrate addition and measured by microplate reader method
# HCT-116 [6] = test: Induction of apoptosis in human HCT-116 cells assessed as viable cells at 0.2 uM measured after 48 hrs by Annexin V/PI staining based Flowcytometry method (reference value: 95.33%); format: functional; conditions: read-out: Activity
# How it was run: (§1)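 HCT-116 cells seeded at 10^5 cells/mL in 6-well plates. After 12 h, dosed at 0.2, 1.0 or 5.0 μM for 48 h, then washed three times in PBS. Stained with Annexin V-FITC/PI per kit and read by flow cytometry. Early apoptotic = Annexin V+/PI−, late = double positive. Mean ± S.D., n = 3.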
# HCT-116 [7] = test: Induction of apoptosis in human HCT-116 cells assessed as early apoptotic cells at 0.2 uM measured after 48 hrs by Annexin V/PI staining based Flowcytometry method (reference value: 2.04%); format: functional
# How it was run: as §1
# HCT-116 [8] = test: Induction of apoptosis in human HCT-116 cells assessed as late apoptotic cells at 0.2 uM measured after 48 hrs by Annexin V/PI staining based Flowcytometry method (reference value: 1.44%); format: functional
# How it was run: as §1
# HCT-116 [9] = test: Induction of apoptosis in human HCT-116 cells assessed as necrotic cells at 0.2 uM measured after 48 hrs by Annexin V/PI staining based Flowcytometry method (reference value: 1.19%); format: functional
# How it was run: as §1
# HCT-116 [10] = test: Induction of apoptosis in human HCT-116 cells assessed as viable cells at 1 uM measured after 48 hrs by Annexin V/PI staining based Flowcytometry method (reference value: 95.33%); format: functional; conditions: read-out: Activity
# How it was run: as §1
# HCT-116 [11] = test: Induction of apoptosis in human HCT-116 cells assessed as early apoptotic cells at 1 uM measured after 48 hrs by Annexin V/PI staining based Flowcytometry method (reference value: 2.04%); format: functional
# How it was run: as §1
# HCT-116 [12] = test: Induction of apoptosis in human HCT-116 cells assessed as late apoptotic cells at 1 uM measured after 48 hrs by Annexin V/PI staining based Flowcytometry method (reference value: 1.44%); format: functional
# How it was run: as §1
# HCT-116 [13] = test: Induction of apoptosis in human HCT-116 cells assessed as necrotic cells at 1 uM measured after 48 hrs by Annexin V/PI staining based Flowcytometry method (reference value: 1.19%); format: functional
# How it was run: as §1
# HCT-116 [14] = test: Induction of apoptosis in human HCT-116 cells assessed as viable cells at 5 uM measured after 48 hrs by Annexin V/PI staining based Flowcytometry method (reference value: 95.33%); format: functional; conditions: read-out: Activity
# How it was run: as §1
# HCT-116 [15] = test: Induction of apoptosis in human HCT-116 cells assessed as early apoptotic cells at 5 uM measured after 48 hrs by Annexin V/PI staining based Flowcytometry method (reference value: 2.04%); format: functional
# How it was run: as §1
# HCT-116 [16] = test: Induction of apoptosis in human HCT-116 cells assessed as late apoptotic cells at 5 uM measured after 48 hrs by Annexin V/PI staining based Flowcytometry method (reference value: 1.44%); format: functional
# How it was run: as §1
# HCT-116 [17] = test: Induction of apoptosis in human HCT-116 cells assessed as necrotic cells at 5 uM measured after 48 hrs by Annexin V/PI staining based Flowcytometry method (reference value: 1.19%); format: functional
# How it was run: as §1
# HCT-116 [18] = test: Cell cycle arrest in human HCT-116 cells assessed as accumulation of cells in G2/M phase at 0.2 uM measured after 48 hrs by PI staining based flowcytometry method (reference value: 11.74%); format: functional
# HCT-116 [19] = test: Cell cycle arrest in human HCT-116 cells assessed as accumulation of cells in S phase at 0.2 uM measured after 48 hrs by PI staining based flowcytometry method (reference value: 30.63%); format: functional
# HCT-116 [20] = test: Cell cycle arrest in human HCT-116 cells assessed as accumulation of cells in G1 phase at 0.2 uM measured after 48 hrs by PI staining based flowcytometry method (reference value: 57.63%); format: functional
# HCT-116 [21] = test: Cell cycle arrest in human HCT-116 cells assessed as accumulation of cells in G2/M phase at 1 uM measured after 48 hrs by PI staining based flowcytometry method (reference value: 11.74%); format: functional
# HCT-116 [22] = test: Cell cycle arrest in human HCT-116 cells assessed as accumulation of cells in S phase at 1 uM measured after 48 hrs by PI staining based flowcytometry method (reference value: 30.63%); format: functional
# HCT-116 [23] = test: Cell cycle arrest in human HCT-116 cells assessed as accumulation of cells in G1 phase at 1 uM measured after 48 hrs by PI staining based flowcytometry method (reference value: 57.63%); format: functional
# HCT-116 [24] = test: Cell cycle arrest in human HCT-116 cells assessed as accumulation of cells in G2/M phase at 5 uM measured after 48 hrs by PI staining based flowcytometry method (reference value: 11.74%); format: functional
# HCT-116 [25] = test: Cell cycle arrest in human HCT-116 cells assessed as accumulation of cells in S phase at 5 uM measured after 48 hrs by PI staining based flowcytometry method (reference value: 30.63%); format: functional
# HCT-116 [26] = test: Cell cycle arrest in human HCT-116 cells assessed as accumulation of cells in G1 phase at 5 uM measured after 48 hrs by PI staining based flowcytometry method (reference value: 57.63%); format: functional
# T2 sequence (P08581 whole entry, the tested form may be a part): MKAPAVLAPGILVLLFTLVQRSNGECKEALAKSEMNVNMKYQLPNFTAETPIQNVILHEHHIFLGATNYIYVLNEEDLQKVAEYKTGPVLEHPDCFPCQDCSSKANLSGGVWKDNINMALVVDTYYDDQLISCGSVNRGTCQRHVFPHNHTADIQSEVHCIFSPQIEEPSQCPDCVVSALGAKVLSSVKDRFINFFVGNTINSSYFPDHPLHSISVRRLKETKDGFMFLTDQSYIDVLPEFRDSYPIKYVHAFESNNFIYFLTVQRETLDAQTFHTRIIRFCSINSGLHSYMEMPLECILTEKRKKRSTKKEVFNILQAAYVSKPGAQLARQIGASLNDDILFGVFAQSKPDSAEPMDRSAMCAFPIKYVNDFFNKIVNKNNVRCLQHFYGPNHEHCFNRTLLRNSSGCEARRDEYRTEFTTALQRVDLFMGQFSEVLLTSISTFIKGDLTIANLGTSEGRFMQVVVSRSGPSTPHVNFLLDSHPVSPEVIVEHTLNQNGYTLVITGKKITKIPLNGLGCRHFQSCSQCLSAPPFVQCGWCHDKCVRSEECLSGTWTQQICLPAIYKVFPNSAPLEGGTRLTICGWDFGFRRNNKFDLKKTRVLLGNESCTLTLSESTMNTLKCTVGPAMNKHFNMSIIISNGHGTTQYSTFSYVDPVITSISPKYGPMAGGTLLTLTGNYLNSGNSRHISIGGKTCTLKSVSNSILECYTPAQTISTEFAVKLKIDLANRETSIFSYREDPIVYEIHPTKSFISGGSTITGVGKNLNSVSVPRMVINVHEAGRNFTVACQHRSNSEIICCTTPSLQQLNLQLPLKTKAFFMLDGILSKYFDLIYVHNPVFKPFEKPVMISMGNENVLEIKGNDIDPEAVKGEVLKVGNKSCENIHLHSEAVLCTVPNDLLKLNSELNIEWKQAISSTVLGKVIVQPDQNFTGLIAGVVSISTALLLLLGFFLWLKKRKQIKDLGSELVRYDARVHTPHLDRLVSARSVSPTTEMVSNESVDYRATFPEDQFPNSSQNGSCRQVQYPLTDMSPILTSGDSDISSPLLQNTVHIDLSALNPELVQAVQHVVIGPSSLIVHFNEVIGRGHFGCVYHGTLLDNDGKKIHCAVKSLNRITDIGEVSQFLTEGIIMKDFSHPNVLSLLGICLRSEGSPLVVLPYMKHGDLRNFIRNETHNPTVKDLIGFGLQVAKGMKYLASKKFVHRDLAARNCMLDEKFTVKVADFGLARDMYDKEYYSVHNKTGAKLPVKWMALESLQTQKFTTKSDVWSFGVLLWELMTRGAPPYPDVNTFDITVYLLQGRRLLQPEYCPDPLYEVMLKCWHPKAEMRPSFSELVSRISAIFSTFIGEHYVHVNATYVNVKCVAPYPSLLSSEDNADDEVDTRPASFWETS
# T1 sequence (Q13547 whole entry): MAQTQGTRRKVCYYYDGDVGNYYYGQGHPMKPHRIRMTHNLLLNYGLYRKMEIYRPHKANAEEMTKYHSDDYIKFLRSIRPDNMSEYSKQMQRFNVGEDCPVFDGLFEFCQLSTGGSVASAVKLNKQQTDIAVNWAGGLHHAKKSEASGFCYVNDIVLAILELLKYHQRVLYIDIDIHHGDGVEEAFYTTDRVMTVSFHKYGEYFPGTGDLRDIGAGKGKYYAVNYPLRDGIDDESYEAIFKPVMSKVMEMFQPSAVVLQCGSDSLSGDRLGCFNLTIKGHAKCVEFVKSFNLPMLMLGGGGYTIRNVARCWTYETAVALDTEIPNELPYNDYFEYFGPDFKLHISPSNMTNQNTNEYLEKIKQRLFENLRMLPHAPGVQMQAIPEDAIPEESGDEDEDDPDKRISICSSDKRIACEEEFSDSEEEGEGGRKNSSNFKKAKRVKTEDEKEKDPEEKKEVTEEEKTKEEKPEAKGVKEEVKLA
compound,measurement,setting,value
COc1cc2c(Oc3ccc(NC(=O)c4nn(-c5ccccc5C)cc(C)c4=O)cc3)ccnc2cc1OCCCC(=O)NO,IC50,HCT-116 [1],640 nM
same,IC50,MCF7,1600 nM
same,IC50,A549,4460 nM
same,inhibition,Histone deacetylase 1 [2],10.7%
same,inhibition,[3],98.5%
COc1cc2c(Oc3ccc(NC(=O)c4nn(-c5ccccc5C)ccc4=O)cc3)ccnc2cc1OCCCCCC(=O)NO,IC50,HCT-116 [1],700 nM
same,IC50,MCF7,4360 nM
same,IC50,A549,3920 nM
same,inhibition,Histone deacetylase 1 [2],62.1%
same,inhibition,[3],90.4%
COc1cc2c(Oc3ccc(NC(=O)c4nn(-c5ccccc5)cc(C)c4=O)cc3F)ccnc2cc1OCCCC(=O)NO,IC50,HCT-116 [1],660 nM
same,IC50,MCF7,1900 nM
same,IC50,A549,1900 nM
same,inhibition,Histone deacetylase 1 [2],2.5%
same,inhibition,[3],98.3%
COc1cc2c(Oc3ccc(NC(=O)c4nn(-c5ccccc5C)cc(C)c4=O)cc3)ccnc2cc1OCC(=O)NO,IC50,HCT-116 [1],9260 nM
same,IC50,MCF7,8780 nM
same,IC50,A549,5980 nM
same,inhibition,Histone deacetylase 1 [2],inactive
same,inhibition,[3],63.5%
COc1cc2c(Oc3ccc(NC(=O)c4nn(-c5ccccc5)ccc4=O)cc3)ccnc2cc1OCCCCCCC(=O)NO,IC50,Histone deacetylase 1 [4],18.5 nM
same,IC50,[5],5.4 nM
same,IC50,HCT-116 [1],220 nM
same,IC50,MCF7,1590 nM
same,IC50,A549,220 nM
same,viability at 0.2 µM,HCT-116 [6],94.9%
same,Activity,HCT-116 [7],2.35%
same,Activity,HCT-116 [8],1.84%
same,Activity,HCT-116 [9],0.9%
same,viability at 1 µM,HCT-116 [10],84.3%
same,Activity,HCT-116 [11],8.44%
same,Activity,HCT-116 [12],3.09%
same,Activity,HCT-116 [13],4.12%
same,viability at 5 µM,HCT-116 [14],75.6%
same,Activity,HCT-116 [15],19.23%
same,Activity,HCT-116 [16],2.25%
same,Activity,HCT-116 [17],2.96%
same,Activity,HCT-116 [18],14.59%
same,Activity,HCT-116 [19],30.04%
same,Activity,HCT-116 [20],55.37%
same,Activity,HCT-116 [21],80.03%
same,Activity,HCT-116 [22],15.1%
same,Activity,HCT-116 [23],4.87%
same,Activity,HCT-116 [24],81.22%
same,Activity,HCT-116 [25],13.28%
same,Activity,HCT-116 [26],5.5%
COc1cc2c(Oc3ccc(NC(=O)c4nn(-c5cccc(C)c5)cc(C)c4=O)cc3)ccnc2cc1OCCCCCCC(=O)NO,IC50,HCT-116 [1],370 nM
same,IC50,MCF7,1680 nM
same,IC50,A549,280 nM
same,inhibition,Histone deacetylase 1 [2],62%
same,inhibition,[3],76.5%
COc1cc2c(Oc3ccc(NC(=O)c4nn(-c5ccccc5)cc(C)c4=O)cc3)ccnc2cc1OCCCCCCC(=O)NO,IC50,Histone deacetylase 1 [4],34 nM
same,IC50,[5],19.9 nM
same,IC50,HCT-116 [1],150 nM
same,IC50,MCF7,1610 nM
same,IC50,A549,420 nM
same,inhibition,Histone deacetylase 1 [2],86.6%
same,inhibition,[3],88.6%
COc1cc2c(Oc3ccc(NC(=O)c4nn(-c5ccccc5C)cc(C)c4=O)cc3)ccnc2cc1OCCCCCC(=O)NO,IC50,HCT-116 [1],290 nM
same,IC50,MCF7,1830 nM
same,IC50,A549,1820 nM
same,inhibition,Histone deacetylase 1 [2],36.9%
same,inhibition,[3],95.7%
COc1cc2c(Oc3ccc(NC(=O)c4nn(-c5cccc(C(F)(F)F)c5)cc(C)c4=O)cc3)ccnc2cc1OCCCCCCC(=O)NO,IC50,HCT-116 [1],590 nM
same,IC50,MCF7,750 nM
same,IC50,A549,780 nM
same,inhibition,Histone deacetylase 1 [2],35.3%
same,inhibition,[3],46.3%
COc1cc2c(Oc3ccc(NC(=O)c4nn(-c5ccccc5)ccc4=O)cc3)ccnc2cc1OCCCC(=O)NO,IC50,HCT-116 [1],940 nM
same,IC50,MCF7,7410 nM
same,IC50,A549,9260 nM
same,inhibition,Histone deacetylase 1 [2],12.6%
same,inhibition,[3],96.4%
CCc1cn(-c2ccccc2)nc(C(=O)Nc2ccc(Oc3ccnc4cc(OCCCCCCC(=O)NO)c(OC)cc34)cc2)c1=O,IC50,Histone deacetylase 1 [4],34.8 nM
same,IC50,[5],14.2 nM
same,IC50,HCT-116 [1],300 nM
same,IC50,MCF7,1210 nM
same,IC50,A549,230 nM
same,inhibition,Histone deacetylase 1 [2],86.4%
same,inhibition,[3],78.2%
COc1cc2c(Oc3ccc(NC(=O)c4nn(-c5ccccc5C(F)(F)F)ccc4=O)cc3)ccnc2cc1OCC(=O)NO,IC50,HCT-116 [1],9500 nM
same,IC50,MCF7,6320 nM
same,IC50,A549,> 20000 nM
same,inhibition,Histone deacetylase 1 [2],1.2%
same,inhibition,[3],56.3%
COc1cc2c(Oc3ccc(NC(=O)c4nn(-c5ccccc5F)cc(C)c4=O)cc3F)ccnc2cc1OCCCC(=O)NO,IC50,HCT-116 [1],1120 nM
same,IC50,MCF7,2100 nM
same,IC50,A549,1370 nM
same,inhibition,Histone deacetylase 1 [2],7.1%
same,inhibition,[3],94%
